Results reported in ChEMBL document CHEMBL1147356, “Structure and stereochemistry of pectinolides A-C, novel antimicrobial and cytotoxic 5,6-dihydro-alpha-pyrones from Hyptis pectinata” (1993).
Converted amounts (≈) assume the structure as drawn. The source made the active and inactive calls. No cut-off for these calls is given here.

What was measured:
Bacillus subtilis [1] = experiment: Antibacterial activity against Bacillus subtilis ATCC 6633 at 1 mg/ml after 24 hrs at 37 degC by agar hole-plate diffusion assay; assay type: functional; conditions: ATCC 6633, 24 h, read-out: IZ
How it was run: (§1)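 Agar hole-plate diffusion. Agar plates (15 ml) seeded with 1 ml overnight broth culture (10⁶ bacteria/ml); 11 mm holes filled with 100 μl of pure compound at 1 mg/ml. Streptomycin sulfate (1 mg/ml) as positive control. Duplicate per organism, 24 h at 37°. Inhibition zone diameters measured.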

Staphylococcus aureus [2] = experiment: Antibacterial activity against Staphylococcus aureus ATCC 6538 at 1 mg/ml after 24 hrs at 37 degC by agar hole-plate diffusion assay; assay type: functional; conditions: ATCC 6538, 24 h, read-out: IZ; how it was run: as §1
Escherichia coli [3] = experiment: Antibacterial activity against Escherichia coli ATCC 8739 at < 100 ug/ml after 24 hrs at 37 degC by agar hole-plate diffusion assay; assay type: functional, organism-based
Pseudomonas aeruginosa [4] = experiment: Antibacterial activity against Pseudomonas aeruginosa ATCC 9027 at < 100 ug/ml after 24 hrs at 37 degC by agar hole-plate diffusion assay; assay type: functional, organism-based
Candida albicans [5] = experiment: Antifungal activity against Candida albicans ATCC 10231 at < 100 ug/ml after 24 hrs at 25 degC by agar hole-plate diffusion assay; assay type: functional, organism-based
Bacillus subtilis [6] = experiment: Antibacterial activity against Bacillus subtilis ATCC 6633 after overnight incubation at 37 degC by twofold serial dilution technique; assay type: functional
How it was run: (§2)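 Twofold broth dilution MIC. Sample at 1 mg/ml in MeOH-H2O (1:1), 0.5 ml added to 4.5 ml nutrient broth, then doubling dilutions from 100 to 0.2 μg/ml. Each tube inoculated to 10⁶ organisms/ml final. Duplicate per organism, with solvent and streptomycin control broths.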

Staphylococcus aureus [7] = experiment: Antibacterial activity against Staphylococcus aureus ATCC 6538 after overnight incubation at 37 degC by twofold serial dilution technique; assay type: functional; how it was run: as §2
Escherichia coli [8] = experiment: Antibacterial activity against Escherichia coli ATCC 8739 by agar diffusion technique; assay type: functional
Pseudomonas aeruginosa [9] = experiment: Antibacterial activity against Pseudomonas aeruginosa ATCC 9027 by agar diffusion technique; assay type: functional
Candida albicans [10] = experiment: Antifungal activity against Candida albicans ATCC 10231 by agar diffusion technique; assay type: functional
Bacillus subtilis [11] = experiment: Antibacterial activity against Bacillus subtilis ATCC 6633 at < 100 ug/ml after 24 hrs at 37 degC by agar hole-plate diffusion assay; assay type: functional, organism-based
[12] = Cytotoxicity against human BC1 cells after 72 hrs by sulforhodamine B assay; assay type: functional; conditions: BC1, 72 h, read-out: ED50 (the source's name)
How it was run: (§3)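 Log-phase cells treated with five sample concentrations (20.0–0.032 μg/ml) in DMSO for 72 h at 37°, 5% CO₂, 100% humidity. Sulforhodamine B staining quantified cells per well; results given as ED50.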

HT-1080 = experiment: Cytotoxicity against human HT1080 cells after 48 hrs by sulforhodamine B assay; assay type: functional; conditions: HT-1080, 48 h, read-out: ED50 (the source's name)
How it was run: (§4)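 Log-phase cells exposed to five concentrations (20.0–0.032 μg/ml) of sample in DMSO for 48 h at 37°, 5% CO₂, 100% humidity. Cell quantity per well determined by sulforhodamine B staining; ED50 reported.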

[13] = Cytotoxicity against human LUC1 cells after 48 hrs by sulforhodamine B assay; assay type: functional; conditions: LUC1, 48 h, read-out: ED50 (the source's name); how it was run: as §4
SK-MEL-2 = experiment: Cytotoxicity against human SK-MEL-2 cells after 72 hrs by sulforhodamine B assay; assay type: functional; conditions: SK-MEL-2, 72 h, read-out: ED50 (the source's name); how it was run: as §3
KB = experiment: Cytotoxicity against human KB cells after 72 hrs by sulforhodamine B assay; assay type: functional; conditions: read-out: ED50 (the source's name); how it was run: as §3
[14] = Cytotoxicity against vinblastine-resistant human KBV1 cells after 72 hrs by sulforhodamine B assay; assay type: functional; conditions: KB-V1, 72 h, read-out: ED50 (the source's name); how it was run: as §3
P388 = experiment: Cytotoxicity against mouse P388 cells after 48 hrs by sulforhodamine B assay; assay type: functional; conditions: P388, 48 h, read-out: ED50 (the source's name); how it was run: as §4
A-431 = experiment: Cytotoxicity against human A431 cells after 72 hrs by sulforhodamine B assay; assay type: functional; conditions: A-431, 72 h, read-out: ED50 (the source's name); how it was run: as §3
LNCaP = experiment: Cytotoxicity against human LNCAP cells after 72 hrs by sulforhodamine B assay; assay type: functional; conditions: read-out: ED50 (the source's name); how it was run: as §3
ZR-75-1 = experiment: Cytotoxicity against human ZR-75-1 cells after 72 hrs by sulforhodamine B assay; assay type: functional; conditions: ZR-75-1, 72 h, read-out: ED50 (the source's name); how it was run: as §3
Staphylococcus aureus [15] = experiment: Antibacterial activity against Staphylococcus aureus ATCC 6538 at < 100 ug/ml after 24 hrs at 37 degC by agar hole-plate diffusion assay; assay type: functional, organism-based
[16] = Cytotoxicity against human Col2 cells after 72 hrs by sulforhodamine B assay; conditions: Col2, 72 h, read-out: ED50 (the source's name)

Compound | zone of inhibition at 1000 µg/mL (Bacillus subtilis [1]) [mm] | zone of inhibition at 1000 µg/mL (Staphylococcus aureus [2]) [mm] | Activity (Escherichia coli [3]) | Activity (Pseudomonas aeruginosa [4]) | Activity (Candida albicans [5]) | MIC (Bacillus subtilis [6]) [µg/mL] | MIC (Staphylococcus aureus [7]) [µg/mL] | MIC (Escherichia coli [8]) [µg/mL] | MIC (Pseudomonas aeruginosa [9]) [µg/mL] | MIC (Candida albicans [10]) [µg/mL] | EC50 [12] [µg/mL] | EC50 (HT-1080) [µg/mL] | EC50 [13] [µg/mL] | EC50 (SK-MEL-2) [µg/mL] | EC50 (KB) [µg/mL] | EC50 [14] [µg/mL] | EC50 (P388) [µg/mL] | EC50 (A-431) [µg/mL] | EC50 (LNCaP) [µg/mL] | EC50 (ZR-75-1) [µg/mL] | further results
CCCC[C@H](OC(=O)CCl)[C@@H](OC(C)=O)[C@H](OC(C)=O)[C@@H]1OC(=O)C=C[C@@H]1OC(C)=O | 7 | 5 | inactive | inactive | inactive | 50 (≈ 108 µM) | 75 (≈ 162 µM) | 300 (≈ 648 µM) | 300 (≈ 648 µM) | 200 (≈ 432 µM) |  |  |  |  |  |  |  |  |  |  | 
CCCC[C@@H](/C=C\[C@@H]1OC(=O)C[C@@H](OC)[C@@H]1O)OC(C)=O |  |  | inactive | inactive | inactive | > 100 | > 100 | > 500 | > 500 | > 500 | > 20 | > 20 | > 20 | > 20 | > 20 | > 20 | > 5 | > 20 | > 20 | > 20 | Activity (Bacillus subtilis [11]): inactive
CC(=O)O[C@@H](C)[C@@H](/C=C/[C@@H]1O[C@@H]1[C@H]1CC=CC(=O)O1)OC(C)=O |  |  |  |  |  |  |  |  |  |  | 4.8 (≈ 14.8 µM) | 5.7 (≈ 17.6 µM) | 3.3 (≈ 10.2 µM) | 4.1 (≈ 12.6 µM) | 2.9 (≈ 8.94 µM) | 3.4 (≈ 10.5 µM) | 0.4 (≈ 1.23 µM) | 1.9 (≈ 5.86 µM) | 1.8 (≈ 5.55 µM) | 4.7 (≈ 14.5 µM) | Activity (Bacillus subtilis [11]): inactive; Activity (Staphylococcus aureus [15]): inactive
CCCC[C@H](OC(C)=O)[C@@H](O)[C@H](O)[C@@H]1OC(=O)C=C[C@@H]1OC(C)=O | 7 | 4 | inactive | inactive | inactive | 50 (≈ 145 µM) | 75 (≈ 218 µM) | 300 (≈ 871 µM) | 300 (≈ 871 µM) | 200 (≈ 581 µM) | 9.9 (≈ 28.7 µM) | 6.7 (≈ 19.5 µM) | 8.8 (≈ 25.6 µM) | 6 (≈ 17.4 µM) | 5.9 (≈ 17.1 µM) | > 20 | 0.5 (≈ 1.45 µM) | 4.5 (≈ 13.1 µM) | 4.5 (≈ 13.1 µM) | 6.2 (≈ 18 µM) | EC50 [16]: 5.1 µg/mL (≈ 14.8 µM)
CCCC[C@H](OC(C)=O)[C@@H](OC(C)=O)[C@H](OC(C)=O)[C@@H]1OC(=O)C=C[C@@H]1OC(C)=O | 5 | 4 | inactive | inactive | inactive | 50 (≈ 117 µM) | 100 (≈ 233 µM) | 300 (≈ 700 µM) | 200 (≈ 467 µM) | 500 (≈ 1170 µM) | 7 (≈ 16.3 µM) | 8.4 (≈ 19.6 µM) | 7.6 (≈ 17.7 µM) | 4.5 (≈ 10.5 µM) | 4.4 (≈ 10.3 µM) | 6.3 (≈ 14.7 µM) | 0.4 (≈ 0.934 µM) | 2.6 (≈ 6.07 µM) | 1.9 (≈ 4.43 µM) | 7.8 (≈ 18.2 µM) | 
CCCC[C@H](OC(C)=O)[C@@H](OC(C)=O)[C@H](OC(C)=O)[C@H]1CC=CC(=O)O1 [BORONOLIDE] |  |  |  |  |  |  |  |  |  |  | 2.8 (≈ 7.56 µM) | 4.5 (≈ 12.1 µM) | 3.9 (≈ 10.5 µM) | 3.3 (≈ 8.91 µM) | 4 (≈ 10.8 µM) | 8.6 (≈ 23.2 µM) | 1 (≈ 2.7 µM) | 6.5 (≈ 17.5 µM) | 3.2 (≈ 8.64 µM) | 8.7 (≈ 23.5 µM) | Activity (Bacillus subtilis [11]): inactive; Activity (Staphylococcus aureus [15]): inactive
